Hits are enriched below; roughly 1.4% of the tested compounds scored in any of these assays.
INS-1E GSIS act = primary screen for activators of insulin secretion dependent on glucose, INS-1E cells, GLuc reporter luminescence; 370,000 tested, 0.61% active; INS-1E GLuc reporter insulin secretion, 2-3 h; activation, % at 16.6 µM;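 active = lowest replicate activation of at least 40%, so every replicate reaches that level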;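 note: 0% = median of neutral control wells and 100% = median of IBMX positive control wells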
Env fusion inh = blocks HIV Env-driven cell-cell fusion | inhibition, % at 12.3 µM | 360,000 tested, 1.1% active | HeLa-JRFL Env/CEM21 cell fusion, luciferase;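 active = mean replicate inhibition score of at least 50 and every replicate individually at or above 50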;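 note: 0% = plate neutral controls and 100% = maraviroc near 300 nM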
CDK5 inh = CDK5/p35 (human) kinase inhibition | Recombinant CDK5/p35, ADP-Glo luminescence, 60 min | inhibition, % at 10 µM | 330,000 tested, 0.01% active | Q00535+Q15078;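 active = highest replicate inhibition of at least 50% and at least 75% of replicates reaching 50%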;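 note: plate controls were DMSO neutral control for no effect and GW8510 at 10 µM for full effect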
STK33 kinase inh = inhibitors of human STK33 kinase; AID 2661; inhibition, % at 10 µM; Q9BYT3; 320,000 tested, 0.073% active; purified STK33, MBP phosphorylation, ADP-Glo luminescence;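 active = inhibition at or above 25%, using the most active replicate where run in duplicate; inactive = inhibition below 25%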
GSK3B inh = human GSK3beta kinase inhibition; 300,000 tested, 0.038% active; GST-GSK3beta kinase, ADP-Glo luminescence, 60 min; hits give low values; activity score (negative = inhibition), % at 10 µM; P49841;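 active = more than half of replicate wells score below -50%, meaning over 50% inhibition versus plate controls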;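 note: 0% = median DMSO wells and -100% = median GW8510 positive control wells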
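test system = GST-tagged human GSK3beta kinase, cell-free | reagent = 25 µM ATP with peptide substrate | dosing = one dose of 10 µM per compound | schedule = 60 min reaction, RT | detection = luminescent ADP-Glo measurement of ADP formed | control set = DMSO neutral wells and GW8510 at 20 µM as positive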
GSK3 alpha inh = blocks human GSK-3 alpha kinase; P49840; ADP-Glo luminescence, 60 min; inhibition, % at 10 µM; 320,000 tested, 0.1% active; AID 2650;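 active = more than half of replicates show inhibition above 20%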;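 note: GST-tagged GSK-3 alpha with peptide substrate and 25 µM ATP; 0% = DMSO neutral wells and 100% = GW8510 positive control wells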
Target sequence (P49840 whole entry, looked up): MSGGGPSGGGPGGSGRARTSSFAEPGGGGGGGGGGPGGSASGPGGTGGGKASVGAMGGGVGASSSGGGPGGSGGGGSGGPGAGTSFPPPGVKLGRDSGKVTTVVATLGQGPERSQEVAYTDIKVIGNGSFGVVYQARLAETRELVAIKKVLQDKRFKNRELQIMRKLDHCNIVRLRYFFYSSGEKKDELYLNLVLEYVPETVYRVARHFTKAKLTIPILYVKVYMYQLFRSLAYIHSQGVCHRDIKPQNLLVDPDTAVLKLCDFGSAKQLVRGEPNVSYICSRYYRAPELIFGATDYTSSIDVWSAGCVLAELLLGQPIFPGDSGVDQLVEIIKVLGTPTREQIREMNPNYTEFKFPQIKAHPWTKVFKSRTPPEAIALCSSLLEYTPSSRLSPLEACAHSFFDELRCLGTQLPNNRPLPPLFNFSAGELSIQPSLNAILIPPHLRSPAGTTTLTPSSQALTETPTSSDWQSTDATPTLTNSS
* hit, by the source's call; . = not tested or not shown; ! = not active in a repeat; [ ] = dose if it differs, or a comment.

SMILES	INS-1E GSIS act	Env fusion inh	CDK5 inh	STK33 kinase inh	GSK3B inh	GSK3 alpha inh
CO[C@H]1CN(C)C(=O)c2ccc(NS(=O)(=O)CC(F)(F)F)cc2OC[C@H](C)N(C(=O)c2ccc3c(c2)OCO3)C[C@@H]1C	5	-2[16.7 µM]	.	.	.	.
O=C(C[C@@H]1CC[C@@H](NC(=O)c2ccncc2)[C@@H](CO)O1)NCc1ccncn1	11	.	.	.	.	.
C/C=C/c1ccc(C2[C@@H]3CN(C(=O)Nc4ccc(C(F)(F)F)cc4)C[C@H]2N3)cc1 (some centres not stated)	190*!	.	.	.	.	.
COc1ccc(N2C(=O)CC(Sc3nc(C)cc(C)c3C#N)C2=O)cc1 (configuration not stated)	63*	-25	2	0	5	-6
OC(CNCCC1C=Nc2ccccc21)Cn1c2ccc(Cl)cc2c2cc(Cl)ccc21 (configuration not stated)	647*	3	0	-1	-1	1
COCc1cc(N2CCN(C(=O)OC(C)(C)C)C[C@@H]2C)ccc1N1C[C@@H](C)O[C@@H](C)C1	.	2	.	.	.	.
CCOC(=O)Cc1csc(/N=C/c2c(O)n(-c3ccc(C)c(C)c3)c(=O)c3ccccc23)n1	42*	38	2	-2	0	-2
CC(=O)N(C1CC(C)C(C#N)(C#N)C1(C#N)C#N)N(C)C (configuration not stated)	167*	-23	1	0	6	1
CCN(CC)S(=O)(=O)c1ccc(OC)c(NC(=O)c2cc([N+](=O)[O-])ccc2N2CCOCC2)c1	.	67*	.	.	.	.
Cc1ccc(C)c(S(=O)(=O)N2CCN(C(=O)c3ccc4ccccc4n3)CC2)c1	-28	.	0	0	.	-2
Cc1noc(C)c1NC(=O)Nc1cccc2c1O[C@H](CN(C)C(=O)Nc1ccc(F)cc1)[C@H](C)CN([C@H](C)CO)C2=O	-2	-35[16.7 µM]	.	.	.	.
C[C@@H]1CN([C@@H](C)CO)C(=O)CCCn2nncc2CO[C@H]1CN(C)Cc1ccccc1	41*!	-36	.	.	.	.
NCC[C@H]1CC[C@@H](NC(=O)C2CC2)[C@H](CO)O1	10	.	.	.	.	.
Cc1cccc(CN2CCN(CC(=O)NCCCN3CCCC3=O)C2=O)c1	.	.	-1	.	1	.
O=C(C[C@H]1C[C@@H]2c3cc(NC(=O)Nc4ccccc4F)ccc3O[C@@H]2[C@H](CO)O1)NCCc1ccccc1	24	.	.	.	.	.
O=[N+]([O-])c1ccc(O)c(/C=N/Nc2nn[nH]n2)c1	6	12	0	1	0	0
CCN(CCCNC(=O)CC(C(=O)N1CCc2ccccc21)n1ccnc1)c1ccccc1 (configuration not stated)	-31	63*	-2	-1	3	-1
O=C(C[C@H]1CC[C@@H](NS(=O)(=O)c2ccc(F)cc2)[C@H](CO)O1)NC1CCCCC1	-5	-4[16.7 µM]	.	.	.	.
CC1(C)C2CC=C(/C=N/NC(=S)NCCc3ccccc3)C1C2 (configuration not stated)	.	67*	-1	-1	1	-2
C[C@@H]1CN([C@@H](C)CO)C(=O)c2cc(NC(=O)CCC(F)(F)F)ccc2O[C@@H](C)CCCCO[C@H]1CN(C)Cc1ccc(C(F)(F)F)cc1	-19	17[16.7 µM]	.	.	.	.
CC(C)C[C@@H](COCc1cccc(C(F)(F)F)c1)N1CCN(C(=O)c2ccc(C(F)(F)F)cc2)CCC1=O	-19	62*	.	.	.	.
C=CCn1c(SCC(=O)NCc2ccc3c(c2)OCO3)nc2scc(-c3ccc(F)cc3)c2c1=O	112*	107*	0	-3	1	-2
CCC(=O)N[C@H]1CC[C@@H](CC(=O)NCc2ccc(OC)cc2)O[C@H]1CO	-1	3[16.7 µM]	.	.	.	.
C[C@H]1CCCCO[C@@H](CN(C)Cc2ccccc2)[C@@H](C)CN([C@@H](C)CO)C(=O)c2cc(NC(=O)Nc3cccc4ccccc34)ccc2O1	-23	110*[16.7 µM]	.	.	.	.
CO[C@H](CN(C)S(=O)(=O)c1cccc(Cl)c1)[C@H](C)CN([C@H](C)CO)S(=O)(=O)c1ccc(Cl)cc1	-35	45[16.7 µM]	.	.	.	.
SMILES	INS-1E GSIS act	Env fusion inh	CDK5 inh	STK33 kinase inh	GSK3B inh	GSK3 alpha inh
CO[C@@H]1CN(C)C(=O)c2ccc(NC(=O)c3cccc(F)c3)cc2OC[C@@H](C)N(C(C)=O)C[C@H]1C	-2	.	.	.	.	.
O=C(c1ccccc1)N1CC2(C1)[C@H](c1ccccc1)[C@@H](CO)N2CC1CC1	11	.	.	.	.	.
CC1Cc2cc(-c3csc(NC(=O)Cc4cccs4)n3)ccc2N1S(C)(=O)=O (configuration not stated)	-35	75*	-1	-2	-3	0
C[C@@H]1CN([C@H](C)CO)C(=O)c2cc(NS(=O)(=O)c3ccccc3)ccc2O[C@@H]1CN(C)Cc1ccncc1	37	.	.	.	.	.
CCOc1ccc(Nc2oc(-c3ccc(Cl)cc3)nc2C#N)cc1	73*	-84	-3	1	-1	-4
COc1ccccc1CCn1cnc(-c2ccc(Cl)cc2)c1CC(C)C	307*	25	.	.	.	.
COc1ccc(NC(=O)c2csc(C)c2)cc1OC	57*	22	-2	0	1	-1
CC(C)NC(=O)N(C)C[C@@H]1Oc2ccc(NS(C)(=O)=O)cc2CC(=O)N([C@H](C)CO)C[C@H]1C	2	.	.	.	.	.
CC1=CC(C)(C)N2C(=O)C3(NCCc4c3[nH]c3ccccc43)c3cc(C)cc1c32 (configuration not stated)	-15	17	1	0	-3	1
Cc1ccc(S(=O)(=O)Nc2ccc3c(c2)C(=O)N([C@H](C)CO)C[C@@H](C)[C@H](CN(C)C(=O)Nc2ccc(F)cc2)OCCCC[C@@H](C)O3)cc1	-7	-30[16.7 µM]	.	.	.	.
CO[C@H]1CN(C)C(=O)c2ccc(NC(=O)NC(C)C)cc2OC[C@@H](C)N(CC2CC2)C[C@@H]1C	0	-2[16.7 µM]	.	.	.	.
Cc1nc(S(=O)(=O)N[C@H]2CCN(Cc3ccc(OCCO)cc3)C2)cn1C	.	-18[16.7 µM]	.	.	.	.
O=C(NC1CCCCC1)C(c1ccccc1)n1c(=O)c(-c2ccco2)nc2ccccc21 (configuration not stated)	-40	63*	.	.	.	.
O=C(c1cnccn1)N1CC(=O)N2[C@H](C1)[C@H](c1ccc(C#CC3CCCC3)cc1)[C@@H]2CO	5	.	.	.	.	.
Cc1ccc(-c2nc3c(=O)n(C)c4ccccc4c3o2)cc1	79*	-55	2	-2	-5	0
Cc1ccc(/C=C2\SC(=O)N(CCC(=O)N3CCN(C)CC3)C2=O)cc1	50*	-16	-1	-1	6	3
